Assay results published in ChEMBL document CHEMBL1123716, “Synthesis and tumor uptake of 5-halo-1-(2'-fluoro-2'-deoxy-beta-D-ribofuranosyl)[2-14C]uracils” (J Med Chem, 1987).
“And” between values parts separate entries of the source, which are not always exact repeats. Equal values may be shown once.

How the values were obtained:
Mus musculus [1] = assay: Tissue distribution in BDF1 female mice bearing an implanted lewis lung tumor after intravenous injection in bone at 24 h.; type: ADME, organism-based; details: in vivo
In short: (§1)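 Female BDF1 mice (18–20 g) with implanted Lewis lung tumor received the 2-14C compound by tail vein, 23–193 kBq in normal saline, reconstituted from a dry film just before use. Animals were killed at set times and tissues taken for 14C counting by combustion and liquid scintillation. Values are percent injected dose per gram wet tissue, mean ± standard deviation, six animals.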

Mus musculus [2] = assay: Tissue distribution in BDF1 female mice bearing an implanted lewis lung tumor after intravenous injection in lung at 1 h.; type: ADME, organism-based; details: in vivo
In short: (§2)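 Female BDF₁ mice (18–20 g) carrying transplanted Lewis lung tumor received 23–193 kBq of the [2-¹⁴C]-labeled nucleoside in normal saline via tail vein. The compound was stored as a dry film and reconstituted just before use. Animals were killed at set times, and tissue ¹⁴C was measured by combustion and liquid scintillation. Values are mean ± SD % injected dose per gram of wet tissue, n = 6.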

Mus musculus [3] = assay: Tissue distribution in BDF1 female mice bearing an implanted lewis lung tumor after intravenous injection in lung at 2 h.; type: ADME, organism-based; details: in vivo; in short: as §2
Mus musculus [4] = assay: Tissue distribution in BDF1 female mice bearing an implanted lewis lung tumor after intravenous injection in lung at 24 h.; type: ADME, organism-based; details: in vivo; in short: as §2
Mus musculus [5] = assay: Tissue distribution in BDF1 female mice bearing an implanted lewis lung tumor after intravenous injection in muscle at 0.25 h.; type: ADME, organism-based; details: in vivo; in short: as §2
Mus musculus [6] = assay: Tissue distribution in BDF1 female mice bearing an implanted lewis lung tumor after intravenous injection in muscle at 0.5 h.; type: ADME, organism-based; details: in vivo; in short: as §2
Mus musculus [7] = assay: Tissue distribution in BDF1 female mice bearing an implanted lewis lung tumor after intravenous injection in muscle at 2 h.; type: ADME, organism-based; details: in vivo; in short: as §2
Mus musculus [8] = assay: Tissue distribution in BDF1 female mice bearing an implanted lewis lung tumor after intravenous injection in skin at 1 h.; type: ADME, organism-based, Skin of body; details: in vivo; in short: as §2
Mus musculus [9] = assay: Tissue distribution in BDF1 female mice bearing an implanted lewis lung tumor after intravenous injection in spleen at 0.25 h.; type: ADME, organism-based; details: in vivo; in short: as §2
Mus musculus [10] = assay: Tissue distribution in BDF1 female mice bearing an implanted lewis lung tumor after intravenous injection in bone at 4 h.; type: ADME, organism-based; details: in vivo; in short: as §1
Mus musculus [11] = assay: Tissue distribution in BDF1 female mice bearing an implanted lewis lung tumor after intravenous injection in git(Section of intestine) at 0.5 h.; type: ADME, organism-based; details: in vivo; in short: as §1
Mus musculus [12] = assay: Tissue distribution in BDF1 female mice bearing an implanted lewis lung tumor after intravenous injection in git(Section of intestine) at 1 h.; type: ADME, organism-based; details: in vivo; in short: as §1
Mus musculus [13] = assay: Tissue distribution in BDF1 female mice bearing an implanted lewis lung tumor after intravenous injection in git(Section of intestine) at 24 h.; type: ADME, organism-based; details: in vivo; in short: as §1
Mus musculus [14] = assay: Tissue distribution in BDF1 female mice bearing an implanted lewis lung tumor after intravenous injection in bone at 0.25 h.; type: ADME, organism-based; details: in vivo; in short: as §1
Mus musculus [15] = assay: Tissue distribution in BDF1 female mice bearing an implanted lewis lung tumor after intravenous injection in heart at 0.5 h.; type: ADME, organism-based; details: in vivo; in short: as §1
Mus musculus [16] = assay: Tissue distribution in BDF1 female mice bearing an implanted lewis lung tumor after intravenous injection in heart at 1 h.; type: ADME, organism-based; details: in vivo; in short: as §1
Mus musculus [17] = assay: Tissue distribution in BDF1 female mice bearing an implanted lewis lung tumor after intravenous injection in heart at 4 h.; type: ADME, organism-based; details: in vivo; in short: as §1
Mus musculus [18] = assay: Tissue distribution in BDF1 female mice bearing an implanted lewis lung tumor after intravenous injection in liver at 0.5 h.; type: ADME, organism-based; details: in vivo; in short: as §2
Mus musculus [19] = assay: Tissue distribution in BDF1 female mice bearing an implanted lewis lung tumor after intravenous injection in liver at 1 h.; type: ADME, organism-based; details: in vivo; in short: as §2
Mus musculus [20] = assay: Tissue distribution in BDF1 female mice bearing an implanted lewis lung tumor after intravenous injection in liver at 4 h.; type: ADME, organism-based; details: in vivo; in short: as §2
Mus musculus [21] = assay: Tissue distribution in BDF1 female mice bearing an implanted lewis lung tumor after intravenous injection in liver at 8 h.; type: ADME, organism-based; details: in vivo; in short: as §2
Mus musculus [22] = assay: Tissue distribution in BDF1 female mice bearing an implanted lewis lung tumor after intravenous injection in blood at 1 h.; type: ADME, organism-based; details: in vivo; in short: as §1
Mus musculus [23] = assay: Tissue distribution in BDF1 female mice bearing an implanted lewis lung tumor after intravenous injection in blood at 2 h.; type: ADME, organism-based; details: in vivo; in short: as §1
Mus musculus [24] = assay: Tissue distribution in BDF1 female mice bearing an implanted lewis lung tumor after intravenous injection in spleen at 24 h.; type: ADME, organism-based; details: in vivo; in short: as §2
Mus musculus [25] = assay: Tissue distribution in BDF1 female mice bearing an implanted lewis lung tumor after intravenous injection in spleen at 4 h.; type: ADME, organism-based; details: in vivo; in short: as §2
Mus musculus [26] = assay: Tissue distribution in BDF1 female mice bearing an implanted lewis lung tumor after intravenous injection in stomach at 1 h.; type: ADME, organism-based; details: in vivo; in short: as §2
Mus musculus [27] = assay: Tissue distribution in BDF1 female mice bearing an implanted lewis lung tumor after intravenous injection in stomach at 8 h.; type: ADME, organism-based; details: in vivo
In short: (§3)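 Female BDF1 mice (18–20 g) carrying a transplanted Lewis lung tumor were given 23–193 kBq of the [2-14C]-labelled nucleoside in normal saline by tail vein. Animals were killed at set times. Tissue 14C was counted by liquid scintillation, after combustion or directly. Values are percent of injected dose per gram wet tissue, as mean ± standard deviation of six animals.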

Mus musculus [28] = assay: Tissue distribution in BDF1 female mice bearing an implanted lewis lung tumor after intravenous injection in tumor at 0.5 h.; type: ADME, organism-based; details: in vivo; in short: as §3
Mus musculus [29] = assay: Tissue distribution in BDF1 female mice bearing an implanted lewis lung tumor after intravenous injection in tumor at 2 h.; type: ADME, organism-based; details: in vivo; in short: as §3
Mus musculus [30] = assay: Tissue distribution in BDF1 female mice bearing an implanted lewis lung tumor after intravenous injection in tumor at 8 h.; type: ADME, organism-based; details: in vivo; in short: as §3
Mus musculus [31] = assay: Radioactive constituent in urine at 2 hr time interval after intravenous injection into BDF1 female mice bearing lewis lung tumor; type: ADME, organism-based; details: in vivo
In short: (§4)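 Radiolabeled nucleoside given in normal saline by tail vein, 23–193 kBq per mouse, to female BDF1 mice (18–20 g) carrying transplanted Lewis lung tumor. Urine was collected when the animals were killed. Components were identified by reverse-phase HPLC with UV at 256 nm on urine spiked with reference compounds, matched to liquid scintillation counts of the eluate. Each is reported as a percent of total urine radioactivity.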

Mus musculus [32] = assay: Radioactive constituent of uracil in urine at 2 hr time interval after intravenous injection into BDF1 female mice bearing lewis lung tumor; type: ADME, organism-based; details: in vivo; in short: as §4
[33] = Total urine activity excreted at 2 hr was estimated from the measurement of loss of tissue activity; type: ADME, tissue-based
Mus musculus [34] = assay: Tissue distribution in BDF1 female mice bearing an implanted lewis lung tumor after intravenous injection in bone at 2 h.; type: ADME, organism-based; details: in vivo; in short: as §1
Mus musculus [35] = assay: Tissue distribution in BDF1 female mice bearing an implanted lewis lung tumor after intravenous injection in lung at 8 h.; type: ADME, organism-based; details: in vivo; in short: as §2
Mus musculus [36] = assay: Tissue distribution in BDF1 female mice bearing an implanted lewis lung tumor after intravenous injection in kidney at 4 h.; type: ADME, organism-based; details: in vivo; in short: as §2
Mus musculus [37] = assay: Radioactive constituent of other in urine at 4 hr time interval after intravenous injection into BDF1 female mice bearing lewis lung tumor; type: ADME, organism-based; details: in vivo; in short: as §4
Mus musculus [38] = assay: Tissue distribution in BDF1 female mice bearing an implanted lewis lung tumor after intravenous injection in skin at 24 h.; type: ADME, organism-based, Skin of body; details: in vivo; in short: as §2
Mus musculus [39] = assay: Radioactive constituent of 5-fluorouracil in urine at 2 hr time interval after intravenous injection into BDF1 female mice bearing lewis lung tumor; details: in vivo
Mus musculus [40] = assay: Tissue distribution in BDF1 female mice bearing an implanted lewis lung tumor after intravenous injection in kidney at 0.25 h; type: ADME, organism-based; details: in vivo; in short: as §1
Mus musculus [41] = assay: Tissue distribution in BDF1 female mice bearing an implanted lewis lung tumor after intravenous injection in stomach at 0.25 h; type: ADME, organism-based; details: in vivo; in short: as §2

Tissue distribution (Mus musculus [1]) | Tissue distribution (Mus musculus [2]) | Tissue distribution (Mus musculus [3]) | Tissue distribution (Mus musculus [4]) | Tissue distribution (Mus musculus [6]) | Tissue distribution (Mus musculus [7]) | Tissue distribution (Mus musculus [8]) | Tissue distribution (Mus musculus [10]) | Tissue distribution (Mus musculus [11]) | Tissue distribution (Mus musculus [12]) | Tissue distribution (Mus musculus [13]) | Tissue distribution (Mus musculus [15]) | Tissue distribution (Mus musculus [16]) | Tissue distribution (Mus musculus [17]) | Tissue distribution (Mus musculus [18]) | Tissue distribution (Mus musculus [19]) | Tissue distribution (Mus musculus [20]) | Tissue distribution (Mus musculus [21]) | Tissue distribution (Mus musculus [22]) | Tissue distribution (Mus musculus [23]) | Structure (SMILES) | other results
0.02 | 0.51 | 0.07 | 0.005 | 1.06 | 0.06 | 0.43 | 0.07 | 1.59 | 0.71 | 0.01 | 1.71 | 0.58 | 0.02 | 1.54 | 0.53 | 0.02 | 0.01 | 0.54 | 0.06 | O=c1[nH]c(=O)n([C@H]2O[C@@H](CO)[C@H](O)[C@H]2F)cc1F | Tissue distribution (Mus musculus [5]): 2.48; Tissue distribution (Mus musculus [9]): 8.72; Tissue distribution (Mus musculus [14]): 1.69; Tissue distribution (Mus musculus [24]): 0.03; Tissue distribution (Mus musculus [25]): 0.18; Tissue distribution (Mus musculus [26]): 0.38; Tissue distribution (Mus musculus [27]): 0.01; Tissue distribution (Mus musculus [28]): 3.88; Tissue distribution (Mus musculus [29]): 0.49; Tissue distribution (Mus musculus [30]): 0.05; Total radioactivity (Mus musculus [31]): 88.5%; Total radioactivity (Mus musculus [32]): 3.3%; Total urine activity [33]: 30%; Tissue distribution (Mus musculus [34]): 0.11; Tissue distribution (Mus musculus [35]): 0.01; Tissue distribution (Mus musculus [36]): 0.08; Total radioactivity (Mus musculus [37]): 23%; Tissue distribution (Mus musculus [38]): 0.004; Total radioactivity (Mus musculus [39]): 2.8%
0.01 | 0.43 | 0.14 | 0.01 | 0.78 | 0.15 | 0.36 | 0.04 | 1.02 | 0.38 | 0.02 | 1.56 | 0.53 | 0.06 | 1.43 | 0.47 and 0.6 | 0.05 | 0.03 | 0.58 | 0.18 | O=c1[nH]c(=O)n([C@H]2O[C@@H](CO)[C@H](O)[C@H]2F)cc1Cl | Tissue distribution (Mus musculus [40]): 36.2; Tissue distribution (Mus musculus [24]): 0.06; Tissue distribution (Mus musculus [25]): 0.17; Tissue distribution (Mus musculus [41]): 1.41; Tissue distribution (Mus musculus [26]): 0.27; Tissue distribution (Mus musculus [27]): 0.05; Tissue distribution (Mus musculus [28]): 1.82; Tissue distribution (Mus musculus [29]): 0.34; Tissue distribution (Mus musculus [30]): 0.07; Tissue distribution (Mus musculus [34]): 0.08; Tissue distribution (Mus musculus [35]): 0.03; Tissue distribution (Mus musculus [36]): 0.33; Tissue distribution (Mus musculus [38]): 0.01
